Measured values as given in publication PMC9753534 (ACS Omega, 2022).

Tests used:
[1] = system: MCF-7 cell line; experiment: MTT antiproliferative test, MCF-7; type: cell-based; conditions: Homo sapiens, MCF7, read-out: IC50 (n = 3), antiproliferative effect vs MCF-7
[2] = system: A549 cell line; experiment: MTT antiproliferative test, A549; type: cell-based; conditions: Homo sapiens, A549, read-out: IC50 (n = 3), antiproliferative effect vs A549
[3] = molecular target: EGFR^WT (Homo sapiens, UniProt P00533); experiment: HTRF kinase inhibitory assay, EGFR^WT; type: biochemical
[4] = molecular target: EGFR^T790M (Homo sapiens, UniProt P00533, T790M); experiment: biochemical; type: biochemical
[5] = Antioxidant activity by ABTS method; conditions: absorbance at 734 nm
Outline: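 ABTS radical cation was generated by mixing ammonium peroxodisulfate (65 mmol/dm3) with ABTS in phosphate buffer pH 7.4 and leaving it overnight. The stock was diluted in phosphate buffer pH 7.4 and A734 was read. Test compound was added after 1 min, mixed, and A734 was re-read. Results are expressed as trolox equivalents from a linear trolox calibration (absorbance decrease vs concentration).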

SMILES | IC50 [1] | IC50 [2] | IC50 [3] | IC50 [4] | radical scavenging activity (ABTS) [5] | times the activity of gefitinib vs EGFR^T790M ([4]; ratio of IC50 vs gefitinib)
N=c1c2sc3sc4c(=N)n(-c5ccccc5)c(=O)[nH]c4c3c2[nH]c(=O)n1-c1ccccc1 [Compound 5, 1,8-Diimino-2,7-diphenyl-1,4,7,8-tetrahydro-2H,5H-9,10-dithia-2,4,5,7-tetraaza-indeno[1,2-a]indene-3,6-dione] | 17.3 ± 0.71 µM | 7.54 ± 0.32 µM | 2020 ± 120 nM | 15.1 ± 0.51 µM | 70% | –
Nc1c(-c2nnn[nH]2)sc2sc(-c3nnn[nH]3)c(N)c12 [Compound 7, 2,5-Di(1H-tetrazol-5-yl)thieno[2,3-b]thiophene-3,4-diamine] | 17.3 ± 0.71 µM | 8.27 ± 0.16 µM | 3270 ± 160 nM | 16.3 ± 0.61 µM | – | –
C#Cc1cccc(Nc2ncnc3cc(OCCOC)c(OCCOC)cc23)c1 [erlotinib, reference compound] | 21.8 ± 1.85 µM | 19.3 ± 1.85 µM | – | – | – | –
N#Cc1sc2sc(C#N)c(N)c2c1N [Compound 1, 3,4-diaminothieno[2,3-b]thiophene-2,5-dicarbonitrile] | 8.57 ± 0.31 µM | 5.09 ± 0.15 µM | 290 ± 50 nM | 7.89 ± 0.31 µM | – | 2.71 times
